Results reported in ChEMBL document CHEMBL4311947, “Discovery of Novel Naphthylphenylketone and Naphthylphenylamine Derivatives as Cell Division Cycle 25B (CDC25B) Phosphatase Inhibitors: Design, Synthesis, Inhibition Mechanism, and in Vitro Efficacy against Melanoma Cell Lines” (J Med Chem, 2019).
Calls of active or inactive are those of the source. No cut-off for these calls is given here.

Experiments:
A2058 [1] = experiment: Induction of cell cycle arrest in human A2058 cells assessed as increase in accumulation at G2/M phase at 10 uM after 16 hrs by propidium iodide staining based flow cytometric method; assay type: functional
Method in brief: (§1)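 Seeded at 3×10^5 cells/well for 24 h at 37°C, then exposed to 10 µM inhibitor or 0.5% (v/v) DMSO for 8 or 16 h. Trypsin-harvested, fixed in cold 70% ethanol at -20°C for 1 h, stained 30 min at 4°C with 50 µg/mL PI in non-lysis solution. Phase distribution (sub-G1, G0/G1, S, G2/M) read by FACScan; triplicate experiments, mean ± SE.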

A-375 [2] = experiment: Inhibition of colony formation in human A375 cells at 0.625 to 10 uM after 10 days by crystal violet staining based assay; assay type: functional, cell-based
Method in brief: (§2)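 Seeded in duplicate at 4×10^2 cells/well; after 2–3 days treated with 0.5% (v/v) DMSO or 0.625–10 µM inhibitor for 10 days at 37°C. Stained 1 h with 1% crystal violet in 50% ethanol; colonies of ≥50 cells counted, expressed as percentage, mean ± SE of at least three experiments.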

A2058 [3] = experiment: Inhibition of colony formation in human A2058 cells at 0.625 to 10 uM after 10 days by crystal violet staining based assay; assay type: functional, cell-based; method in brief: as §2
A2058 [4] = experiment: Cytotoxicity against human A2058 cells at 2.5 uM after 72 hrs by MTT assay; assay type: functional, cell-based
Method in brief: (§3)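 Cells seeded at 4×10^4/well, treated 24 h after plating with inhibitor or 0.5% (v/v) DMSO vehicle for 24, 48 or 72 h. MTT added, 3 h at 37°C under 5% CO2, formazan solubilised, absorbance at 570 nm. Viability in arbitrary units, mean ± SE of at least three independent experiments versus control. Cells grown in DMEM/10% FBS at 37°C, 5% CO2; BJ-5ta cultured in 4:1 DMEM/Medium 199 with hygromycin B.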

A-375 [5] = experiment: Induction of cell cycle arrest in human A375 cells assessed as increase in accumulation at subG1 phase at 10 uM after 16 hrs by propidium iodide staining based flow cytometric method; assay type: functional; method in brief: as §1
[6] = molecular target: T1, M-phase inducer phosphatase 2 (Homo sapiens, UniProt P30305); experiment: Uncompetitive inhibition of N-terminal His6-tagged human CDC25B (377 to 550 residues) expressed in Escherichia coli BL21(DE3) cells using OMFP as substrate by double reciprocal Lineweaver-Burk plot analysis
T1 sequence (P30305 whole entry): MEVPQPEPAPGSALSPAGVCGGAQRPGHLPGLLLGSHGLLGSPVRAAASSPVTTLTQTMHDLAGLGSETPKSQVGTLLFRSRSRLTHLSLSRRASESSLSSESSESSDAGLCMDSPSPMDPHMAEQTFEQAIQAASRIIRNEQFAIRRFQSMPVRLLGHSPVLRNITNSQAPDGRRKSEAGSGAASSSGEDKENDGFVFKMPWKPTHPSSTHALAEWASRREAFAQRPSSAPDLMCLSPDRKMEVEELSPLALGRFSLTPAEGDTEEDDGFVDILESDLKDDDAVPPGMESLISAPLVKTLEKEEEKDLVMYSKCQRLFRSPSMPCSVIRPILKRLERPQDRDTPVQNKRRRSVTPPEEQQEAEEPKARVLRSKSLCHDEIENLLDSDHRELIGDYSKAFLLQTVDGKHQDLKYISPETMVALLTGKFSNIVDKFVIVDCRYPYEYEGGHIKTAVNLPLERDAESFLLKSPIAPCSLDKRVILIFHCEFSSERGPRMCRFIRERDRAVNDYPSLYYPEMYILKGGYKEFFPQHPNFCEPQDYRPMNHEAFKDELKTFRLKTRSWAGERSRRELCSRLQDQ
Method in brief: (§4)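 Recombinant CDC25 form (15–25 nM) in 20 mM Tris-HCl pH 7.8, 0.5 mM TCEP, 1% (v/v) DMSO, with or without inhibitor. Reaction started with 0.5–25 µM OMFP; O-methylfluorescein formation followed continuously at 30°C (ex 485/em 530 nm). Initial rates (AU/min) analysed in Lineweaver-Burk plots for Vmax, KM and mechanism; Ki averaged from at least three independent experiments, only roughly estimated for mixed inhibition.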

[7] = molecular target: T2, M-phase inducer phosphatase 2 (Homo sapiens) (UniProt P30305); experiment: Inhibition of N-terminal His6-tagged human CDC25B (377 to 550 residues) expressed in Escherichia coli BL21(DE3) cells assessed as reduction in Vmax using OMFP as substrate by double reciprocal Lineweaver-Burk plot analysis; method in brief: as §4
T2 sequence (whole entry): T1 sequence (P30305 whole entry)

A2058 [8] = experiment: Cytotoxicity against human A2058 cells at 50 uM after 24 hrs by MTT assay; assay type: functional, cell-based; method in brief: as §3
A-375 [9] = experiment: Induction of cell cycle arrest in human A375 cells assessed as decrease in accumulation at G0/G1 phase at 10 uM after 16 hrs by propidium iodide staining based flow cytometric method; assay type: functional; method in brief: as §1
[10] = molecular target: T2, M-phase inducer phosphatase 2 (Homo sapiens); experiment: Inhibition of CDC25B in human A2058 cells assessed as increase in phosphorylated cdk1 level at 10 uM after 8 hrs by Western blot analysis; assay type: cell-based
Method in brief: (§5)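 After 24 h at 3×10^5 cells, 8 h treatment with 10 µM inhibitor or 0.5% DMSO. Lysis in ice-cold modified RIPA with Na3VO4, NaF and protease inhibitors; Bradford-normalised equal protein on 12% SDS-PAGE. Rabbit polyclonal anti-p-Cdk1 overnight at 4°C, HRP secondary, ECL detection; β-actin loading control.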

A2058 [11] = experiment: Cytotoxicity against human A2058 cells at 5 uM after 48 hrs by MTT assay; assay type: functional, cell-based; method in brief: as §3
A2058 [12] = experiment: Induction of cell cycle arrest in human A2058 cells assessed as increase in accumulation at G2/M phase at 10 uM after 8 hrs by propidium iodide staining based flow cytometric method; assay type: functional; method in brief: as §1
[13] = molecular target: T2, M-phase inducer phosphatase 2 (Homo sapiens); experiment: Inhibition of CDC25B in human A375 cells assessed as increase in phosphorylated cdk1 level at 10 uM after 8 hrs by Western blot analysis; assay type: cell-based; method in brief: as §5

Ki [6]: 8.5 µM
inhibition [7]: Active
inhibition [10]: Active
inhibition [13]: Active
Structure (SMILES): CCOC(=O)c1cccc(Nc2cc(OC)cc3ccccc23)c1
Activity (A2058 [1]): Active
inhibition (A-375 [2]): Active
inhibition (A2058 [3]): Active
Activity (A2058 [4]): Active
Activity (A-375 [5]): Active
Activity (A2058 [8]): Active
Activity (A-375 [9]): Active
Activity (A2058 [11]): Active
Activity (A2058 [12]): Active
